One block for each compound: values may come before it. The source made the active and inactive calls. The rule behind the calls is not given here. Peptide text beside a SMILES is read from it.
Columns and labels:
Dipeptidyl peptidase 4 [1] = target: Dipeptidyl peptidase 4 (Sus scrofa, UniProt P22411); test: Stability of the compound assessed as porcine DPP4-mediated compound degradation at 0.1 mM measured over 30 mins by reverse-phase HPLC/MS analysis; assay type: ADME; conditions: pig, 0.5 h, 100 µM
Chain of Dipeptidyl peptidase 4 (Sus scrofa, UniProt P22411) (P22411 whole entry): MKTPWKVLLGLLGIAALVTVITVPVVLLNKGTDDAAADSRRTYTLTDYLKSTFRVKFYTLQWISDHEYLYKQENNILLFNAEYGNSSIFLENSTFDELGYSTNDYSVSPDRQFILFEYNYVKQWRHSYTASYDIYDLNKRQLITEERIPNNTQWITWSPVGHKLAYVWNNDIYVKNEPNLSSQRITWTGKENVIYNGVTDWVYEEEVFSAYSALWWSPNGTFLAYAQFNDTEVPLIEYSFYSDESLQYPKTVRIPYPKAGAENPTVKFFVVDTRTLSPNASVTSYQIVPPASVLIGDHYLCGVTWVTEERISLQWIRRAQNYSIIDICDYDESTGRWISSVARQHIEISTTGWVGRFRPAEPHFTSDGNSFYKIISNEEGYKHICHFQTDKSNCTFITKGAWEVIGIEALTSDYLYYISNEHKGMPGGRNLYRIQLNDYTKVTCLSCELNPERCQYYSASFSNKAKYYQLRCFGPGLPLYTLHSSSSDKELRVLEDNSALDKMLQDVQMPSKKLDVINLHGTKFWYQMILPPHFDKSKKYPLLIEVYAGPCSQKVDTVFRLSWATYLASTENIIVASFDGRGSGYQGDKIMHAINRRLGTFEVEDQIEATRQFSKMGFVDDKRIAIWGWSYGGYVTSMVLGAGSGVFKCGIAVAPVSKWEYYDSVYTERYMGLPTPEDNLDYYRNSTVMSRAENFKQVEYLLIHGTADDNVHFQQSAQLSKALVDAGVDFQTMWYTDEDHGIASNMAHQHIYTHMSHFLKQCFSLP
Summary of the method: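 Peptide (0.1 mM) incubated at 37 °C with DPP IV purified from porcine kidney (10 mU/mL) in 50 mM HEPES, 0.14 M NaCl, pH 8.0. Samples taken at set times and quenched with 10% (v/v) 0.1 M HCl. Intact peptide quantified by reverse-phase HPLC-MS and expressed as percent of the time-0 amount.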

Trypsin = Trypsin (Sus scrofa, UniProt P00761); test: Stability of the compound assessed as porcine pancreatic trypsin-mediated compound degradation at 0.1 mM after 10 secs by reverse-phase HPLC/MS analysis; assay type: ADME; conditions: pig, isolated protein, 10 s, 100 µM
Chain of Trypsin (P00761 whole entry): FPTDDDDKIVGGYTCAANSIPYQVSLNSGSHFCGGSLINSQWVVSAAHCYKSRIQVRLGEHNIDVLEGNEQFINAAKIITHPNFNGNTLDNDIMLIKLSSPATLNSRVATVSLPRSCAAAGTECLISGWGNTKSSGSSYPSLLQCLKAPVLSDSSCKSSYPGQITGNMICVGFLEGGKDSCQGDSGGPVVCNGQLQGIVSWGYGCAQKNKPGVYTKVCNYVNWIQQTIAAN
Summary of the method: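 Peptide (0.1 mM) incubated at 37 °C with 100 nM purified porcine pancreatic trypsin in 50 mM Tris-HCl, 20 mM CaCl₂, pH 8.0. Timed samples were acid-quenched with 10% (v/v) 0.1 M HCl, then analysed by reverse-phase HPLC-MS. Mean ± range of two independent experiments.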

[2] = target: Chymotrypsinogen A (Bos taurus) (UniProt P00766); test: Stability of the compound assessed as bovine pancreatic chymotrypsin-mediated compound degradation at 0.1 mM after 10 secs by reverse-phase HPLC/MS analysis; conditions: cow, isolated protein, 10 s, 100 µM
Dipeptidyl peptidase 4 [3] = target: T1, Dipeptidyl peptidase 4 (Homo sapiens, UniProt P27487); test: Competitive inhibition of human recombinant DPP4 using AP-pNA as substrate preincubated for 30 mins followed by substrate addition measured after 30 mins by spectrophotometric analysis
T1 sequence (P27487 whole entry): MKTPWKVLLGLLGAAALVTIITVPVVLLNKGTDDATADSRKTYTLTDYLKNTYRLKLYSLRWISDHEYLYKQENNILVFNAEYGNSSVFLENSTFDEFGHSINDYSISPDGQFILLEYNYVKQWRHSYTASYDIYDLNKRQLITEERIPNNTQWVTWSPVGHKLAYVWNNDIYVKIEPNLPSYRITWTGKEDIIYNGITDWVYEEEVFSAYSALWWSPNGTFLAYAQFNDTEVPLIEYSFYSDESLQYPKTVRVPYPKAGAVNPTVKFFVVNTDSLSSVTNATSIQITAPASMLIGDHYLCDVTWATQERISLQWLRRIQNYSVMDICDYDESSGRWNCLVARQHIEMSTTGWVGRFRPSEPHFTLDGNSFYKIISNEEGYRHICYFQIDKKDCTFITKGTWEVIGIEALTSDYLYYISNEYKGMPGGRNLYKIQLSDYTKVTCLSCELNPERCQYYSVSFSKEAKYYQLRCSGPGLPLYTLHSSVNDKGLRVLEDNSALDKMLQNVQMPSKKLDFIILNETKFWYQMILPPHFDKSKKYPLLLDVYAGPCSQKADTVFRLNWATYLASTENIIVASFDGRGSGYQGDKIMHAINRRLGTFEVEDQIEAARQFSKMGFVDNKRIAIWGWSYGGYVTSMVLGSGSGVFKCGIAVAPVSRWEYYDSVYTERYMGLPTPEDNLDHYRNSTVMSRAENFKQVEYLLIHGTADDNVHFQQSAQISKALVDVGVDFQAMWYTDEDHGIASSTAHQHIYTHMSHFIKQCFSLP

[4] = target: DPP4 (dipeptidyl peptidase 4) (Rattus norvegicus, UniProt P14740); test: Metabolic stability in rat serum assessed as half life of DPP4-mediated compound degradation; assay type: ADME, cell-free
Chain of DPP4 (dipeptidyl peptidase 4) (Rattus norvegicus, UniProt P14740) (P14740 whole entry): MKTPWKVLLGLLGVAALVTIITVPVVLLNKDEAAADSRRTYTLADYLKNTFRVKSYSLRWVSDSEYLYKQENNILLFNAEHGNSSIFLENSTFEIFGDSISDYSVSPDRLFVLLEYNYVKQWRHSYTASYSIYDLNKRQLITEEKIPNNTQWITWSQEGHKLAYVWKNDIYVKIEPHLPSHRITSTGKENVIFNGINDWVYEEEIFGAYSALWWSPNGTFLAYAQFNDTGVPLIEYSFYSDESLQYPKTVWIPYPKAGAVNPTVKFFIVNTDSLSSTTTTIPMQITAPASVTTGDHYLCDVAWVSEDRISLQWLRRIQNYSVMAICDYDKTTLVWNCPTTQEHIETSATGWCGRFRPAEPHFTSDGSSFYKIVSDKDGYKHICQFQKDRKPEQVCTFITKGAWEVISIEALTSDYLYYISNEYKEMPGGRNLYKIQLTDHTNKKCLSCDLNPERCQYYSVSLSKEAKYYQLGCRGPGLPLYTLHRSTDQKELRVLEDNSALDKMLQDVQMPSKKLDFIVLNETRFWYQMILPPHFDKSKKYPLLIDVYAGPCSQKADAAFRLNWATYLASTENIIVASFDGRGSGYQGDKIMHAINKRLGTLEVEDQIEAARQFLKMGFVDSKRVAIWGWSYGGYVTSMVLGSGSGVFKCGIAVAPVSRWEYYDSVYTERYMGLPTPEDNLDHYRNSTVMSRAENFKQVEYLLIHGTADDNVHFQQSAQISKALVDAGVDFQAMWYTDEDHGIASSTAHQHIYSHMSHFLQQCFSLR

[5] = target: DPP4 (dipeptidyl peptidase 4) (Homo sapiens, UniProt P27487); test: Metabolic stability in human plasma assessed as half life of DPP4-mediated compound degradation; assay type: ADME
Chain of DPP4 (dipeptidyl peptidase 4) (Homo sapiens, UniProt P27487) (P27487 whole entry): as the sequence (P27487 whole entry) above

Mus musculus [6] = test: Toxicity in C57BL/6 mouse assessed as change in liver weight at 1 mg/kg, ip qd measured on day 7 by necropsy analysis; assay type: organism-based; design: dose 1 mg/kg, route intraperitoneal; conditions: in vivo
Summary of the method: (§1)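 C57BL/6 mice dosed ip once daily for seven days at 1 mg/kg or vehicle; necropsy on day 7 after final dose; liver, kidneys, pancreas, heart and brain collected, inspected for gross abnormalities and weighed; twelve animals in study.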

Mus musculus [7] = test: Antidiabetic activity in db/db mouse assessed as reduction of blood glucose level at 0.2 mg/kg, ip after 60 mins relative to vehicle-treated control; assay type: functional; design: scale not given: the % may be the effect or the level left; conditions: route intraperitoneal
Summary of the method: (§2)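 db/db mice given 8 µg/mouse peptide or PBS vehicle ip; fasting blood glucose measured before and at set times after dosing; expressed as percent change from basal FBG; 10 animals per group.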

Mus musculus [8] = test: Toxicity in C57BL/6 mouse assessed as effect on body weight at 1 mg/kg, ip qd administered for 7 days measured every day during compound administration; assay type: organism-based; design: dose 1 mg/kg, route intraperitoneal; conditions: in vivo, 168 h
Summary of the method: (§3)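 C57BL/6 mice given 1 mg/kg ip once daily for seven days, or vehicle; body weight and per-cage food intake recorded daily; water consumption measured on days 3 and 7.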

Mus musculus [9] = test: Toxicity in C57BL/6 mouse assessed as abnormalities in liver at 1 mg/kg, ip qd measured on day 7 by necropsy analysis; assay type: organism-based; design: dose 1 mg/kg, route intraperitoneal; conditions: in vivo; summary of the method: as §1
Mus musculus [10] = test: Toxicity in C57BL/6 mouse assessed as abnormalities in pancreas at 1 mg/kg, ip qd measured on day 7 by necropsy analysis; assay type: organism-based; design: dose 1 mg/kg, route intraperitoneal; conditions: in vivo; summary of the method: as §1
Dipeptidyl peptidase 4 [11] = target: T1, Dipeptidyl peptidase 4; test: Stability of the compound assessed as recombinant human DPP4-mediated compound degradation at 0.1 mM measured after 24 hrs by reverse-phase HPLC/MS analysis; assay type: ADME; conditions: 100 µM
Summary of the method: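 GLP-1 peptides (0.1 mM) incubated at 37 °C with recombinant human DPP IV in 50 mM HEPES, 0.14 M NaCl, pH 8.0, up to 24 h; acid-quenched samples analysed by RP-HPLC-MS for intact peptide.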

Mus musculus [12] = test: Toxicity in C57BL/6 mouse assessed as change in kidney weight at 1 mg/kg, ip qd measured on day 7 by necropsy analysis; assay type: organism-based; design: dose 1 mg/kg, route intraperitoneal; conditions: in vivo; summary of the method: as §1
Mus musculus [13] = test: Toxicity in C57BL/6 mouse assessed as abnormalities in brain at 1 mg/kg, ip qd measured on day 7 by necropsy analysis; assay type: organism-based; design: dose 1 mg/kg, route intraperitoneal; conditions: in vivo; summary of the method: as §1
Mus musculus [14] = test: Toxicity in C57BL/6 mouse assessed as change in brain weight at 1 mg/kg, ip qd measured on day 7 by necropsy analysis; assay type: organism-based; design: dose 1 mg/kg, route intraperitoneal; conditions: in vivo; summary of the method: as §1
Mus musculus [15] = test: Antidiabetic activity in db/db mouse assessed as reduction of blood glucose AUC (0 to 480 mins) at 0.2 mg/kg, ip; assay type: functional, organism-based; design: dose 0.2 mg/kg
Mus musculus [16] = test: Toxicity in C57BL/6 mouse assessed as change in pancreas weight at 1 mg/kg, ip qd measured on day 7 by necropsy analysis; assay type: organism-based; design: dose 1 mg/kg, route intraperitoneal; conditions: in vivo; summary of the method: as §1
Mus musculus [17] = test: Antidiabetic activity in db/db mouse assessed as reduction of blood glucose level at 0.2 mg/kg, ip after 90 mins relative to vehicle-treated control; assay type: functional; design: scale not given: the % may be the effect or the level left; conditions: route intraperitoneal; summary of the method: as §2
Mus musculus [18] = test: Toxicity in C57BL/6 mouse assessed as abnormalities in heart at 1 mg/kg, ip qd measured on day 7 by necropsy analysis; assay type: organism-based; design: dose 1 mg/kg, route intraperitoneal; conditions: in vivo; summary of the method: as §1
Mus musculus [19] = test: Toxicity in C57BL/6 mouse assessed as effect on food consumption at 1 mg/kg, ip qd administered for 7 days measured every day during compound administration; assay type: organism-based; design: dose 1 mg/kg, route intraperitoneal; conditions: in vivo, 168 h; summary of the method: as §3
Mus musculus [20] = test: Antidiabetic activity in db/db mouse assessed as reduction of blood glucose level at 0.2 mg/kg, ip measured at 240 mins relative to vehicle-treated control; assay type: functional, organism-based; design: dose 0.2 mg/kg; summary of the method: as §2
Mus musculus [21] = test: Toxicity in C57BL/6 mouse assessed as change in heart weight at 1 mg/kg, ip qd measured on day 7 by necropsy analysis; assay type: organism-based; design: dose 1 mg/kg, route intraperitoneal; conditions: in vivo; summary of the method: as §1
Mus musculus [22] = test: Toxicity in C57BL/6 mouse assessed as effect on water consumption at 1 mg/kg, ip qd administered for 7 days measured on day 3 and day 7; conditions: in vivo, 168 h
Mus musculus [23] = test: Toxicity in C57BL/6 mouse assessed as abnormalities in kidney at 1 mg/kg, ip qd measured on day 7 by necropsy analysis; assay type: organism-based; design: dose 1 mg/kg, route intraperitoneal; conditions: in vivo; summary of the method: as §1

SMILES: CC[C@H](C)[C@H](NC(=O)[C@H](Cc1ccccc1)NC(=O)[C@H](CCC(=O)O)NC(=O)[C@H](CCCCN)NC(=O)[C@H](C)NC(=O)[C@H](C)NC(=O)[C@H](CCC(N)=O)NC(=O)CNC(=O)[C@H](CCC(=O)O)NC(=O)[C@H](CC(C)C)NC(=O)[C@H](Cc1ccc(O)cc1)NC(=O)[C@H](CO)NC(=O)[C@H](CO)NC(=O)[C@@H](NC(=O)[C@H](CC(=O)O)NC(=O)[C@H](CO)NC(=O)[C@@H](NC(=O)[C@H](Cc1ccccc1)NC(=O)[C@@H](NC(=O)CNC(=O)[C@H](CCC(=O)O)NC(=O)[C@H](C)NC(=O)[C@@H](N)Cc1c[nH]cn1)[C@@H](C)O)[C@@H](C)O)C(C)C)C(=O)N[C@@H](C)C(=O)N[C@@H](Cc1c[nH]c2ccccc12)C(=O)N[C@@H](CC(C)C)C(=O)N[C@H](C(=O)N[C@@H](CCCCN)C(=O)NCC(=O)N[C@@H](CCCNC(=N)N)C(N)=O)C(C)C
Stability (Dipeptidyl peptidase 4 [1]): Stable
Stability (Trypsin): Unstable
Stability [2]: Unstable

Ki (Dipeptidyl peptidase 4 [3]): 142 µM
half-life [4]: 5 min
SMILES: CC(C)[C@H](N)C(=O)N1CCC[C@H]1C(=O)N[C@@H](CC(=O)O)C(=O)N1CCC[C@H]1C(=O)N[C@@H](CCCNC(=N)N)C(N)=O (H-VPDPR-NH2)

half-life [5]: 15 min
SMILES: CC[C@H](C)[C@H](NC(=O)[C@H](CCCNC(=N)N)NC(=O)[C@H](CC(=O)O)NC(=O)[C@H](CCSC)NC(=O)[C@H](CCCCN)NC(=O)[C@H](CCCNC(=N)N)NC(=O)CNC(=O)[C@H](Cc1ccccc1)NC(=O)[C@H](CS)NC(=O)CNC(=O)[C@H](CO)NC(=O)CNC(=O)[C@H](CCC(N)=O)NC(=O)[C@@H](NC(=O)[C@H](CCSC)NC(=O)[C@H](CCCCN)NC(=O)[C@@H]1CCCN1C(=O)[C@@H](N)CO)C(C)C)C(=O)N[C@@H](CO)C(=O)N[C@@H](CO)C(=O)N[C@@H](CO)C(=O)N[C@@H](CO)C(=O)NCC(=O)N[C@@H](CC(C)C)C(=O)NCC(=O)N[C@@H](CS)C(=O)N[C@@H](CCCCN)C(=O)N[C@H](C(=O)N[C@@H](CC(C)C)C(=O)N[C@@H](CCCNC(=N)N)C(=O)N[C@@H](CCCNC(=N)N)C(=O)N[C@@H](Cc1cnc[nH]1)C(N)=O)C(C)C

Stability (Dipeptidyl peptidase 4 [11]): Stable
SMILES: CC[C@H](C)[C@H](NC(=O)[C@H](Cc1ccccc1)NC(=O)[C@H](CCC(=O)O)NC(=O)[C@H](CCCCN)NC(=O)[C@H](C)NC(=O)[C@H](C)NC(=O)[C@H](CCC(N)=O)NC(=O)CNC(=O)[C@H](CCC(=O)O)NC(=O)[C@H](CC(C)C)NC(=O)[C@H](Cc1ccc(O)cc1)NC(=O)[C@H](CO)NC(=O)[C@H](CO)NC(=O)[C@@H](NC(=O)[C@H](CC(=O)O)NC(=O)[C@H](CO)NC(=O)[C@@H](NC(=O)[C@H](Cc1ccccc1)NC(=O)[C@@H](NC(=O)CNC(=O)C(NC(=O)[C@H](C)NC(=O)[C@@H](N)Cc1c[nH]cn1)C(C)(C)C(=O)O)[C@@H](C)O)[C@@H](C)O)C(C)C)C(=O)N[C@@H](C)C(=O)N[C@@H](Cc1c[nH]c2ccccc12)C(=O)N[C@@H](CC(C)C)C(=O)N[C@H](C(=O)N[C@@H](CCCCN)C(=O)NCC(=O)N[C@@H](CCCNC(=N)N)C(N)=O)C(C)C (some centres undefined)
Activity (Mus musculus [6]): Non-toxic
Activity (Mus musculus [7]): 50%
Activity (Mus musculus [8]): Non-toxic
Activity (Mus musculus [9]): Non-toxic
Activity (Mus musculus [10]): Non-toxic
Activity (Mus musculus [12]): Non-toxic
Activity (Mus musculus [13]): Non-toxic
Activity (Mus musculus [14]): Non-toxic
Activity (Mus musculus [15]): Active
Activity (Mus musculus [16]): Non-toxic
Activity (Mus musculus [17]): 45%
Activity (Mus musculus [18]): Non-toxic
Activity (Mus musculus [19]): Non-toxic
Activity (Mus musculus [20]): inactive
Activity (Mus musculus [21]): Non-toxic
Activity (Mus musculus [22]): Non-toxic
Activity (Mus musculus [23]): Non-toxic

Reference: ChEMBL document CHEMBL3085773, “A general method for making peptide therapeutics resistant to serine protease degradation: application to dipeptidyl peptidase IV substrates” (J Med Chem, 2013)
